Source: ChEMBL document CHEMBL4689842, “EUbOPEN Chemogenomics Library wave 1” (2021)

Assays:
Type in all cases: toxicity, cell-based
[1] = tested on: Fibroblast; assay: Multiplex assay against human fibroblast
Summary of the method: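 Live cells carried four stains from seeding: Hoechst33342, BioTracker Green Microtubule Cytoskeleton Dye, MitoTracker Red and Annexin V Alexa Fluor 680. They were imaged on a CQ1 microscope at 37°C and 5% CO2 after compound addition. Using CellPathfinder machine-learning gating, cells were split into Hoechst high-intensity objects or normal cells, normal cells into healthy, pyknosed or fragmented nuclei, and pyknosed cells into mitotic or apoptotic; tubulin, mitochondrial-mass and membrane-permeability phenotypes are per cents of healthy-nucleus cells.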

[2] = tested on: Fibroblast; assay: Incucyte cell viability with human fibroblast; conditions: 10 µM, compound concentration 10 uM; further: filed as whole numbers so only -1 and 0 and 1 occur
[3] = tested on: U2OS; assay: Incucyte cell viability with U2OS; conditions: human, 10 µM, compound concentration 10 uM; further: filed as whole numbers so only -1 and 0 and 1 occur
[4] = 12 h, 1 µM, compound concentration 1 uM, replicate 1
[5] = 12 h, 1 µM, compound concentration 1 uM, replicate 2
[6] = 12 h, 10 µM, compound concentration 10 uM, replicate 1
[7] = 12 h, 10 µM, compound concentration 10 uM, replicate 2
[8] = 24 h, 1 µM, compound concentration 1 uM, replicate 1
[9] = 24 h, 1 µM, compound concentration 1 uM, replicate 2
[10] = 24 h, 10 µM, compound concentration 10 uM, replicate 1
[11] = 24 h, 10 µM, compound concentration 10 uM, replicate 2
[12] = 0 h, replicate number 1, timepoint 0 hours
[13] = 0 h, replicate number 2, timepoint 0 hours
[14] = 6 h, replicate number 1, timepoint 6 hours
[15] = 12 h, replicate number 1, timepoint 12 hours
[16] = 18 h, replicate number 1, timepoint 18 hours
[17] = 24 h, replicate number 1, timepoint 24 hours

Compound: CN(C)C/C=C/C(=O)Nc1cc2c(Nc3ccc(F)c(Cl)c3)ncnc2cc1O[C@H]1CCOC1.O=C(O)/C=C\C(=O)O.O=C(O)/C=C\C(=O)O [AFATINIB DIMALEATE]
- Population Apoptotic (%) [1, 4]: 66%
- Population Fragmented Nuclei (%) [1, 4]: 30%
- Population Healthy Nuclei (%) [1, 4]: 53%
- Population Hoechst High Intensity Objects (%) [1, 4]: 13%
- Population Membrane Permeable-Phenotype (%) [1, 4]: 13%
- Population Mitochondria Different-Phenotype (%) [1, 4]: 3%
- Population Mitotic Cells (%) [1, 4]: 33%
- Population Normal (%) [1, 4]: 86%
- Population Pyknosed Nuclei (%) [1, 4]: 16%
- Population Tubulin-Different-Phenotype (%) [1, 4]: 10%
- Total Cell Count [1, 4]: 234
- Population Apoptotic (%) [1, 5]: 45%
- Population Fragmented Nuclei (%) [1, 5]: 60%
- Population Healthy Nuclei (%) [1, 5]: 21%
- Population Hoechst High Intensity Objects (%) [1, 5]: 38%
- Population Membrane Permeable-Phenotype (%) [1, 5]: 7%
- Population Mitochondria Different-Phenotype (%) [1, 5]: 30%
- Population Mitotic Cells (%) [1, 5]: 54%
- Population Normal (%) [1, 5]: 61%
- Population Pyknosed Nuclei (%) [1, 5]: 18%
- Population Tubulin-Different-Phenotype (%) [1, 5]: 15%
- Total Cell Count [1, 5]: 99
- Population Apoptotic (%) [1, 6]: 58%
- Population Fragmented Nuclei (%) [1, 6]: 27%
- Population Healthy Nuclei (%) [1, 6]: 50%
- Population Hoechst High Intensity Objects (%) [1, 6]: 24%
- Population Membrane Permeable-Phenotype (%) [1, 6]: 18%
- Population Mitochondria Different-Phenotype (%) [1, 6]: 12%
- Population Mitotic Cells (%) [1, 6]: 41%
- Population Normal (%) [1, 6]: 75%
- Population Pyknosed Nuclei (%) [1, 6]: 22%
- Population Tubulin-Different-Phenotype (%) [1, 6]: 68%
- Total Cell Count [1, 6]: 247
- Population Apoptotic (%) [1, 7]: 22%
- Population Fragmented Nuclei (%) [1, 7]: 33%
- Population Healthy Nuclei (%) [1, 7]: 52%
- Population Hoechst High Intensity Objects (%) [1, 7]: 34%
- Population Membrane Permeable-Phenotype (%) [1, 7]: 16%
- Population Mitochondria Different-Phenotype (%) [1, 7]: 13%
- Population Mitotic Cells (%) [1, 7]: 77%
- Population Normal (%) [1, 7]: 65%
- Population Pyknosed Nuclei (%) [1, 7]: 13%
- Population Tubulin-Different-Phenotype (%) [1, 7]: 91%
- Total Cell Count [1, 7]: 104
- Population Apoptotic (%) [1, 8]: 72%
- Population Fragmented Nuclei (%) [1, 8]: 35%
- Population Healthy Nuclei (%) [1, 8]: 53%
- Population Hoechst High Intensity Objects (%) [1, 8]: 18%
- Population Membrane Permeable-Phenotype (%) [1, 8]: 5%
- Population Mitochondria Different-Phenotype (%) [1, 8]: 7%
- Population Mitotic Cells (%) [1, 8]: 27%
- Population Normal (%) [1, 8]: 81%
- Population Pyknosed Nuclei (%) [1, 8]: 10%
- Population Tubulin-Different-Phenotype (%) [1, 8]: 13%
- Total Cell Count [1, 8]: 247
- Population Apoptotic (%) [1, 9]: 50%
- Population Fragmented Nuclei (%) [1, 9]: 54%
- Population Healthy Nuclei (%) [1, 9]: 28%
- Population Hoechst High Intensity Objects (%) [1, 9]: 34%
- Population Membrane Permeable-Phenotype (%) [1, 9]: 0%
- Population Mitochondria Different-Phenotype (%) [1, 9]: 6%
- Population Mitotic Cells (%) [1, 9]: 50%
- Population Normal (%) [1, 9]: 65%
- Population Pyknosed Nuclei (%) [1, 9]: 17%
- Population Tubulin-Different-Phenotype (%) [1, 9]: 12%
- Total Cell Count [1, 9]: 87
- Population Apoptotic (%) [1, 10]: 57%
- Population Fragmented Nuclei (%) [1, 10]: 29%
- Population Healthy Nuclei (%) [1, 10]: 54%
- Population Hoechst High Intensity Objects (%) [1, 10]: 38%
- Population Membrane Permeable-Phenotype (%) [1, 10]: 19%
- Population Mitochondria Different-Phenotype (%) [1, 10]: 21%
- Population Mitotic Cells (%) [1, 10]: 42%
- Population Normal (%) [1, 10]: 61%
- Population Pyknosed Nuclei (%) [1, 10]: 15%
- Population Tubulin-Different-Phenotype (%) [1, 10]: 61%
- Population Apoptotic (%) [1, 11]: 66%
- Population Fragmented Nuclei (%) [1, 11]: 49%
- Population Healthy Nuclei (%) [1, 11]: 36%
- Population Hoechst High Intensity Objects (%) [1, 11]: 35%
- Population Membrane Permeable-Phenotype (%) [1, 11]: 34%
- Population Mitochondria Different-Phenotype (%) [1, 11]: 26%
- Population Mitotic Cells (%) [1, 11]: 33%
- Population Normal (%) [1, 11]: 64%
- Population Pyknosed Nuclei (%) [1, 11]: 14%
- Population Tubulin-Different-Phenotype (%) [1, 11]: 82%
- Total Cell Count [1, 11]: 98
- Growth Rate [2, 12]: 0
- Growth Rate [2, 13]: 1
- Growth Rate [2, 14]: 0
- Growth Rate [2, 15]: 0
- Growth Rate [2, 16]: 0
- Growth Rate [2, 17]: 0
- Growth Rate [3, 12]: 0
- Growth Rate [3, 13]: 1
- Growth Rate [3, 14]: 0
- Growth Rate [3, 15]: 0
- Growth Rate [3, 16]: 0
- Growth Rate [3, 17]: 0

Compound: CC(C)(C)c1cnc(CSc2cnc(NC(=O)C3CCNCC3)s2)o1 [BMS-387032]
- Population Apoptotic (%) [1, 4]: 75%
- Population Fragmented Nuclei (%) [1, 4]: 25%
- Population Healthy Nuclei (%) [1, 4]: 56%
- Population Hoechst High Intensity Objects (%) [1, 4]: 12%
- Population Membrane Permeable-Phenotype (%) [1, 4]: 10%
- Population Mitochondria Different-Phenotype (%) [1, 4]: 10%
- Population Mitotic Cells (%) [1, 4]: 24%
- Population Normal (%) [1, 4]: 87%
- Population Pyknosed Nuclei (%) [1, 4]: 18%
- Population Tubulin-Different-Phenotype (%) [1, 4]: 11%
- Total Cell Count [1, 4]: 199
- Population Apoptotic (%) [1, 5]: 50%
- Population Fragmented Nuclei (%) [1, 5]: 58%
- Population Healthy Nuclei (%) [1, 5]: 33%
- Population Hoechst High Intensity Objects (%) [1, 5]: 37%
- Population Membrane Permeable-Phenotype (%) [1, 5]: 5%
- Population Mitochondria Different-Phenotype (%) [1, 5]: 5%
- Population Mitotic Cells (%) [1, 5]: 50%
- Population Normal (%) [1, 5]: 62%
- Population Pyknosed Nuclei (%) [1, 5]: 7%
- Population Tubulin-Different-Phenotype (%) [1, 5]: 0%
- Total Cell Count [1, 5]: 82
- Population Apoptotic (%) [1, 6]: 75%
- Population Fragmented Nuclei (%) [1, 6]: 28%
- Population Healthy Nuclei (%) [1, 6]: 54%
- Population Hoechst High Intensity Objects (%) [1, 6]: 8%
- Population Membrane Permeable-Phenotype (%) [1, 6]: 1%
- Population Mitochondria Different-Phenotype (%) [1, 6]: 21%
- Population Mitotic Cells (%) [1, 6]: 24%
- Population Normal (%) [1, 6]: 91%
- Population Pyknosed Nuclei (%) [1, 6]: 17%
- Population Tubulin-Different-Phenotype (%) [1, 6]: 32%
- Total Cell Count [1, 6]: 207
- Population Apoptotic (%) [1, 7]: 54%
- Population Fragmented Nuclei (%) [1, 7]: 58%
- Population Healthy Nuclei (%) [1, 7]: 19%
- Population Hoechst High Intensity Objects (%) [1, 7]: 26%
- Population Membrane Permeable-Phenotype (%) [1, 7]: 0%
- Population Mitochondria Different-Phenotype (%) [1, 7]: 50%
- Population Mitotic Cells (%) [1, 7]: 45%
- Population Normal (%) [1, 7]: 73%
- Population Pyknosed Nuclei (%) [1, 7]: 21%
- Population Tubulin-Different-Phenotype (%) [1, 7]: 40%
- Total Cell Count [1, 7]: 69
- Population Apoptotic (%) [1, 8]: 54%
- Population Fragmented Nuclei (%) [1, 8]: 30%
- Population Healthy Nuclei (%) [1, 8]: 47%
- Population Hoechst High Intensity Objects (%) [1, 8]: 12%
- Population Membrane Permeable-Phenotype (%) [1, 8]: 6%
- Population Mitochondria Different-Phenotype (%) [1, 8]: 4%
- Population Mitotic Cells (%) [1, 8]: 45%
- Population Normal (%) [1, 8]: 87%
- Population Pyknosed Nuclei (%) [1, 8]: 21%
- Population Tubulin-Different-Phenotype (%) [1, 8]: 10%
- Total Cell Count [1, 8]: 197
- Population Apoptotic (%) [1, 9]: 62%
- Population Fragmented Nuclei (%) [1, 9]: 51%
- Population Healthy Nuclei (%) [1, 9]: 32%
- Population Hoechst High Intensity Objects (%) [1, 9]: 35%
- Population Membrane Permeable-Phenotype (%) [1, 9]: 5%
- Population Mitochondria Different-Phenotype (%) [1, 9]: 5%
- Population Mitotic Cells (%) [1, 9]: 37%
- Population Normal (%) [1, 9]: 65%
- Population Pyknosed Nuclei (%) [1, 9]: 15%
- Population Tubulin-Different-Phenotype (%) [1, 9]: 5%
- Total Cell Count [1, 9]: 80
- Population Apoptotic (%) [1, 10]: 65%
- Population Fragmented Nuclei (%) [1, 10]: 34%
- Population Healthy Nuclei (%) [1, 10]: 48%
- Population Hoechst High Intensity Objects (%) [1, 10]: 8%
- Population Membrane Permeable-Phenotype (%) [1, 10]: 4%
- Population Mitochondria Different-Phenotype (%) [1, 10]: 29%
- Population Mitotic Cells (%) [1, 10]: 34%
- Population Normal (%) [1, 10]: 91%
- Population Pyknosed Nuclei (%) [1, 10]: 17%
- Population Tubulin-Different-Phenotype (%) [1, 10]: 54%
- Total Cell Count [1, 10]: 196
- Population Apoptotic (%) [1, 11]: 62%
- Population Fragmented Nuclei (%) [1, 11]: 44%
- Population Healthy Nuclei (%) [1, 11]: 18%
- Population Hoechst High Intensity Objects (%) [1, 11]: 31%
- Population Membrane Permeable-Phenotype (%) [1, 11]: 0%
- Population Mitochondria Different-Phenotype (%) [1, 11]: 62%
- Population Mitotic Cells (%) [1, 11]: 37%
- Population Normal (%) [1, 11]: 68%
- Population Pyknosed Nuclei (%) [1, 11]: 37%
- Population Tubulin-Different-Phenotype (%) [1, 11]: 50%
- Total Cell Count [1, 11]: 63
- Growth Rate [2, 12]: 0
- Growth Rate [2, 14]: 0
- Growth Rate [2, 15]: 0
- Growth Rate [2, 16]: 0
- Growth Rate [2, 17]: 0
- Growth Rate [3, 12]: 0
- Growth Rate [3, 14]: 1
- Growth Rate ([3]; 6 h, replicate number 2, timepoint 6 hours): 0
- Growth Rate [3, 15]: 0
- Growth Rate [3, 16]: 0
- Growth Rate [3, 17]: 0
